Measured values from ChEMBL document CHEMBL4842338, “System-oriented optimization of multi-target 2,6-diaminopurine derivatives: Easily accessible broad-spectrum antivirals active against flaviviruses, influenza virus and SARS-CoV-2” (Eur J Med Chem, 2021).
Calls of active or inactive are those of the source. The calls are words filed in the database; no cut-off is given here.

Experiments:
[1] = Selectivity index, ratio of CC50 for human Huh-7 cells to IC50 for Dengue virus serotype 2 New Guinea C infected in pre-seeded Huh-7 cells assessed as inhibition of viral replication incubated for 72 hrs by immunodetection based secondary yield reduction assay; format: toxicity, cell-based; conditions: read-out: Selectivity Index
Huh-7 [2] = assay: Effect on formation of DENV replication complex in human Huh-7 cells assessed as reduction in NS5 translocation into nucleus at 100 uM measured after 16 to 24 hrs by DAPI staining based confocal microscopy analysis; format: functional, cell-based; conditions: time 16-24 hrs
How it was run: (§1)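 Huh-7 cells (1 × 10⁴) on coverslips infected with DENV-2 (MOI 0.05), treated (100 or 50 μM as listed), fixed in 4% paraformaldehyde at 8, 12, 16, 24 h; anti-NS3/anti-NS5 with Alexa 488/568 secondaries, DAPI; confocal, 5 random fields at 40×; % positive cells; 2-way ANOVA with Dunnett.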

West Nile virus [3] = assay: Antiviral activity against West Nile virus lineage 1 (Italy/2009) infected in pre-seeded Huh-7 cells assessed as inhibition of viral replication incubated for 48 hrs by immunodetection based plaque reduction assay; format: functional, organism-based; conditions: Huh-7, 48 h
[4] = Selectivity index, ratio of CC50 for human Huh-7 cells to IC50 for Dengue virus serotype 2 New Guinea C infected in pre-seeded Huh-7 cells assessed as inhibition of viral replication incubated for 72 hrs by immunodetection based plaque reduction assay; format: toxicity, cell-based; conditions: read-out: Selectivity Index
[5] = Selectivity index, ratio of CC50 for human Huh-7 cells to IC50 for Zika virus H/PF/2013 infected in pre-seeded Huh-7 cells assessed as inhibition of viral replication incubated for 72 hrs by immunodetection based secondary yield reduction assay; format: toxicity, cell-based; conditions: read-out: Selectivity Index
[6] = Selectivity index, ratio of CC50 for human Huh-7 cells to IC50 for West Nile virus lineage 1 (Italy/2009) infected in pre-seeded Huh-7 cells assessed as inhibition of viral replication incubated for 48 hrs by immunodetection based plaque reduction assay; format: toxicity, cell-based; conditions: read-out: Selectivity Index
[7] = Selectivity index, ratio of CC50 for human Huh-7 cells to IC50 for West Nile virus lineage 1 (Italy/2009) infected in pre-seeded Huh-7 cells assessed as inhibition of viral replication incubated for 48 hrs by immunodetection based direct yield reduction assay; format: toxicity, cell-based; conditions: read-out: Selectivity Index
How it was run: (§2)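 Direct yield reduction in Huh7 cells (7000/well), infected with 50 TCID₅₀ of DENV or ZIKV, or 25 TCID₅₀ of WNV. Adsorption 1 h at 37 °C, then virus removed and serial compound dilutions added. Incubated 72 h (DENV, ZIKV) or 48 h (WNV). Viral antigen immunodetected on the monolayer. IC₅₀ by non-linear regression, mean of three experiments. SI = CC₅₀ (Huh7, CellTiter-Glo luminescence)/IC₅₀.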

[8] = Selectivity index, ratio of CC50 for human Huh-7 cells to IC50 for Zika virus H/PF/2013 infected in pre-seeded Huh-7 cells assessed as inhibition of viral replication incubated for 72 hrs by immunodetection based direct yield reduction assay; format: toxicity, cell-based; conditions: read-out: Selectivity Index; how it was run: as §2
dengue virus type 2 [9] = assay: Antiviral activity against Dengue virus serotype 2 New Guinea C infected in pre-seeded Huh-7 cells assessed as inhibition of viral replication incubated for 72 hrs by immunodetection based direct yield reduction assay; format: functional, organism-based; conditions: Dengue virus, New Guinea C, Huh-7, 72 h; read-out: IC50
Huh-7 [10] = assay: Effect on formation of DENV replication complex in human Huh-7 cells assessed as reduction NS3 translocation into cytoplasm at 100 uM measured after 16 to 24 hrs by DAPI staining based confocal microscopy analysis; format: functional, cell-based; conditions: time 16-24 hrs; how it was run: as §1
Zika virus [11] = assay: Antiviral activity against Zika virus H/PF/2013 infected in pre-seeded Huh-7 cells assessed as inhibition of viral replication incubated for 72 hrs by immunodetection based secondary yield reduction assay; format: functional, organism-based; conditions: H/PF/2013, Huh-7, 72 h
Zika virus [12] = assay: Antiviral activity against Zika virus H/PF/2013 infected in pre-seeded Huh-7 cells assessed as inhibition of viral replication incubated for 72 hrs by immunodetection based direct yield reduction assay; format: functional, organism-based; conditions: H/PF/2013, Huh-7, 72 h; how it was run: as §2
[13] = Selectivity index, ratio of CC50 for human Huh-7 cells to IC50 for Zika virus H/PF/2013 infected in pre-seeded Huh-7 cells assessed as inhibition of viral replication incubated for 72 hrs by immunodetection based plaque reduction assay; format: toxicity, cell-based; conditions: read-out: Selectivity Index
Zika virus [14] = assay: Antiviral activity against Zika virus H/PF/2013 infected in pre-seeded Huh-7 cells assessed as inhibition of viral replication incubated for 72 hrs by immunodetection based plaque reduction assay; format: functional, organism-based; conditions: H/PF/2013, Huh-7, 72 h
[15] = Cytotoxicity against human Huh-7 cells assessed as reduction in cell viability by Celltiter-Glo luminescent cell viability assay; format: cell-based; conditions: Huh-7 cells
How it was run: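 Compound-exposed cells assessed by CellTiter-Glo luminescence versus DMSO control; CC50 from dose-response.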

Huh-7 [16] = assay: Effect on formation of DENV replication complex in human Huh-7 cells assessed as reduction in expression of NS5 at 100 uM measured after 8 to 24 hrs by DAPI staining based confocal microscopy analysis; format: functional, cell-based; conditions: time 8-24 hrs; how it was run: as §1
dengue virus type 2 [17] = assay: Antiviral activity against Dengue virus serotype 2 New Guinea C infected in pre-seeded Huh-7 cells assessed as inhibition of viral replication incubated for 72 hrs by immunodetection based secondary yield reduction assay; format: functional, organism-based; conditions: Dengue virus, New Guinea C, Huh-7, 72 h; read-out: IC50
[18] = Selectivity index, ratio of CC50 for human Huh-7 cells to IC50 for Dengue virus serotype 2 New Guinea C infected in pre-seeded Huh-7 cells assessed as inhibition of viral replication incubated for 72 hrs by immunodetection based direct yield reduction assay; format: toxicity, cell-based; conditions: read-out: Selectivity Index; how it was run: as §2
West Nile virus [19] = assay: Antiviral activity against West Nile virus lineage 1 (Italy/2009) infected in pre-seeded Huh-7 cells assessed as inhibition of viral replication incubated for 48 hrs by immunodetection based direct yield reduction assay; format: functional, organism-based; conditions: West Nile virus, lineage 1 (Italy/2009), Huh-7, 48 h; read-out: IC50
Huh-7 [20] = assay: Effect on formation of DENV replication complex in human Huh-7 cells assessed as reduction in expression of NS3 at 100 uM measured after 8 to 24 hrs by DAPI staining based confocal microscopy analysis; format: functional, cell-based; conditions: time 8-24 hrs; how it was run: as §1

With `CC(C)OC(=O)[C@H](C)N[P@](=O)(OC[C@H]1O[C@@H](n2ccc(=O)[nH]c2=O)[C@](C)(F)[C@@H]1O)Oc1ccccc1` [SOFOSBUVIR] the selectivity ratio at 72 h [1] was 42, the Activity (Huh-7 [2]) was “Active” and the IC50 (West Nile virus [3]) was 1200 nM. For the same molecule, the selectivity ratio at 72 h [4] was 50, the selectivity ratio at 72 h [5] was 62 and the selectivity ratio at 48 h [6] was 166. The selectivity ratio at 48 h [7] was 117, the selectivity ratio at 72 h [8] was 74 and the IC50 (dengue virus type 2 [9]) was 4600 nM. For the same molecule, the Activity (Huh-7 [10]) was “inactive”, the IC50 (Zika virus [11]) was 3200 nM and the IC50 (Zika virus [12]) was 2700 nM. For the same molecule, the selectivity ratio at 72 h [13] was 100, the IC50 (Zika virus [14]) was 2000 nM and the CC50 [15] was 200000 nM. The Activity (Huh-7 [16]) was “Active”, the IC50 (dengue virus type 2 [17]) was 4700 nM and the selectivity ratio at 72 h [18] was 43. For the same molecule, the IC50 (West Nile virus [19]) was 1700 nM and the Activity (Huh-7 [20]) was “Active”.
